Data published in ChEMBL document CHEMBL1139384, “First Cdc7 kinase inhibitors: pyrrolopyridinones as potent and orally active antitumor agents. 2. Lead discovery” (J Med Chem, 2009).
Calls of active or inactive are those of the source. No cut-off for these calls is given here.

Experiments:
Cytochrome P450 2D6 = Cytochrome P450 2D6 (Homo sapiens, UniProt P10635); test: Inhibition of human CYP2D6; format: ADME
[1] = Inhibition of PDGFR
[2] = target: Serine/threonine-protein kinase TAO3 (Homo sapiens, UniProt Q9H2K8); test: Inhibition of TAO3
Sequence of Serine/threonine-protein kinase TAO3 (Q9H2K8 whole entry): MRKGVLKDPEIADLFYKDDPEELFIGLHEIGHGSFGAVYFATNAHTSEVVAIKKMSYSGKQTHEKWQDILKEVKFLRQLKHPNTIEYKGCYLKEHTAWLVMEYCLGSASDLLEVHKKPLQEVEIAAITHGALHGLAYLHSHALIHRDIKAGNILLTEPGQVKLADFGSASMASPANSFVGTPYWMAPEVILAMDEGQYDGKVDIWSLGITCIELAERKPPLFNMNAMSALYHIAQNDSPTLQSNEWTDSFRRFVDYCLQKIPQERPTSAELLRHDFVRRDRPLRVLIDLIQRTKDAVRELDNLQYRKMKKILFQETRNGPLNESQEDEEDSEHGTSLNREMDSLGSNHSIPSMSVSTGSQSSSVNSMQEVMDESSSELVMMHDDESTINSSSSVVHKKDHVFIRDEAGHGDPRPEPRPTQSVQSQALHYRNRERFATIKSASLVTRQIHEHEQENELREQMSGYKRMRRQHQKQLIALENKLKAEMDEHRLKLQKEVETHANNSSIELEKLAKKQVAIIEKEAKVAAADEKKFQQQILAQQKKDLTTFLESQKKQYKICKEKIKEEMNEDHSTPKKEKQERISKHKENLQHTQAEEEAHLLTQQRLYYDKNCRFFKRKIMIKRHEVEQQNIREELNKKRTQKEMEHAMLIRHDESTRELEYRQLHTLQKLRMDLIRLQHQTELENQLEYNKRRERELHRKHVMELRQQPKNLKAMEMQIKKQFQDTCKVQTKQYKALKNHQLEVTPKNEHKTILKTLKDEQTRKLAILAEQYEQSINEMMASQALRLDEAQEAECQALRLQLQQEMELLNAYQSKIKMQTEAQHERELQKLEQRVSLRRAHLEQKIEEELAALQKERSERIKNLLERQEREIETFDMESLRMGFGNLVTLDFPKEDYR

[3] = AUC (0 to infinity) in nu/nu mouse at 10 mg/kg, iv administered as single dose; format: ADME, organism-based; parameters: dose 10 mg/kg, route intravenous, time infinity; details: plasma
In short: (§1)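 Single iv or oral dose in 5% dextrose to overnight-fasted animals. Nu/Nu mice: males, 3 per route, saphenous bleeds to 24 h. Han-Wistar rats: males, 3 per route, jugular bleeds to 24 h. Beagle dogs: 2 per sex, iv and po crossover 2 weeks apart, jugular bleeds to 48 h. Plasma by LC/MS/MS; noncompartmental parameters, AUC by linear trapezoid with extrapolation.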

[4] = target: T1, Cell division cycle 7-related protein kinase (Homo sapiens, UniProt O00311); test: Inhibition of human Cdc7 in human A2780 cells assessed as inhibition of Ser40 phosphorylation of Mcm2 protein after 4 hrs; format: cell-based
In short: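 A2780 cells exposed for 4 h to a range of concentrations, then lysed in 50 mmol/L Tris-HCl pH 6.8, 1% SDS, 1 mmol/L DTT and sonicated 10 s. 15 µg protein per lane ([…]) was taken for Western blot with phospho-specific antibodies to MCM2 Ser40 and Ser53.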

[5] = Renal clearance in Beagle dog at 5 mg/kg, iv administered as single dose; format: ADME, organism-based, Canis lupus familiaris, Kidney; parameters: dose 5 mg/kg, route intravenous; details: in vivo, read-out: CL_renal (converted)
In short: (§2)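 Overnight-fasted Beagle dogs, 2 per sex, in a crossover design: 5 mg/kg iv and 10 mg/kg po, two weeks apart, in 5% dextrose. Jugular blood was drawn up to 48 h, and urine was collected over 0–8, 8–24 and 24–48 h. Samples were assayed by LC/MS/MS and analysed noncompartmentally.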

A2780 = test: Antiproliferative activity against human A2780 cells after 72 hrs by luciferase based assay; format: functional, cell-based; details: Homo sapiens, A2780, 72 h
[6] = Cmax in Beagle dog at 10 mg/kg, po administered as single dose; format: ADME, organism-based, Canis lupus familiaris; parameters: dose 10 mg/kg, route oral; details: in vivo; in short: as §1
[7] = target: Serine/threonine-protein kinase 26 (Homo sapiens, UniProt Q9P289); test: Inhibition of MST4
Sequence of Serine/threonine-protein kinase 26 (Q9P289 whole entry): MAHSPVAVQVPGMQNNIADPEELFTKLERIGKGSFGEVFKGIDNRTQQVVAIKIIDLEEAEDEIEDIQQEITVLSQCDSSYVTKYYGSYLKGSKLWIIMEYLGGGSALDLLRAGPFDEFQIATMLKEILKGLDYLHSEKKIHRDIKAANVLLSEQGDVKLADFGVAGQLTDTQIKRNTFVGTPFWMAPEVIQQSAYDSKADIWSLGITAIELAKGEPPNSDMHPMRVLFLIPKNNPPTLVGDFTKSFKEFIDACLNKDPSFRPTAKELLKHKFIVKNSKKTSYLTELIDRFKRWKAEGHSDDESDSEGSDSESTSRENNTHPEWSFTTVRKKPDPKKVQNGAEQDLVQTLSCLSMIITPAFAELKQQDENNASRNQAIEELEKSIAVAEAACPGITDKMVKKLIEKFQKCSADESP

[8] = target: Cyclin-dependent kinase 2 (Homo sapiens, UniProt P24941); test: Inhibition of Cdk2A
[9] = Half life in Beagle dog at 10 mg/kg, po administered as single dose; format: ADME, organism-based, Canis lupus familiaris; parameters: dose 10 mg/kg, route oral; details: in vivo; in short: as §1
Mus musculus [10] = test: Inhibition of human Cdc7 in human A2780 cells xenografted in CDI nu/nu mouse assessed as inhibition of Ser40 phosphorylation of Mcm2 protein at 60 mg/kg, po first dose administered at 6 hrs and second dose 3 hrs after first dose by Western blot; format: functional, organism-based; parameters: dose 60 mg/kg
In short: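 Mice bearing A2780 xenografts given two oral doses of 60 mg/kg, the second 3 h after the first, over 6 h, or vehicle. Explanted tumors blotted for Mcm2 phospho-Ser40 and phospho-Ser53, with total MCM2 and tubulin as loading controls.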

Mus musculus [11] = test: Inhibition of human Cdc7 in human A2780 cells xenografted in CDI nu/nu mouse assessed as inhibition of Ser53 phosphorylation of Mcm2 protein at 60 mg/kg, po first dose administered at 6 hrs and second dose 3 hrs after first dose by Western blot; format: functional, organism-based; parameters: dose 60 mg/kg
In short: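 A2780 human ovarian carcinoma grown subcutaneously in CDI nu/nu mice. Two oral doses of 60 mg/kg were given within 6 h, the second 3 h after the first. Tumors were explanted and analysed by Western blot for MCM2 phosphorylated at Ser40 and Ser53, with total MCM2 and tubulin as loading controls. Vehicle-treated tumors served as controls.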

Aurora kinase A = Aurora kinase A (Homo sapiens, UniProt O14965); test: Inhibition of AUR2
[12] = Inhibition of Cdk1b
[13] = Antiproliferative activity against human NCI-H929 cells after 72 hrs by luciferase based assay; format: functional, cell-based; details: NCI-H929, 72 h
In short: (§3)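 Cells seeded at 2500–5000/well in complete medium (RPMI1640, McCoy's or DMEM with 10% FCS, by line); compound added after 24 h, 72 h at 37 °C, 5% CO2.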

[14] = Half life in Wistar rat at 10 mg/kg, iv administered as single dose; format: ADME, organism-based; parameters: dose 10 mg/kg, route intravenous; details: in vivo; in short: as §1
COLO 205 = test: Antiproliferative activity against human COLO205 cells after 72 hrs by luciferase based assay; format: functional, cell-based; details: COLO 205, 72 h
Cytochrome P450 1A2 = Cytochrome P450 1A2 (Homo sapiens, UniProt P05177); test: Inhibition of human CYP1A2; format: ADME
HeLa [15] = test: Cell cycle arrest in human HeLa cells assessed as accumulation at S phase at 3 uM by fluorescence activated cell sorting; format: functional, cell-based
In short: (§4)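 Logarithmically growing HeLa cells exposed to 3 µM for set times, labelled with 50 µM BrdU, fixed in 70% ethanol. DNA content by propidium iodide with RNase A, 30 min at 37 °C; BrdU by FITC anti-BrdU after 2N HCl denaturation; percent positive cells by FACS.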

[16] = Cmax in nu/nu mouse at 10 mg/kg, iv administered as single dose; format: ADME, organism-based; parameters: dose 10 mg/kg, route intravenous; details: in vivo; in short: as §1
Cytochrome P450 2C19 = Cytochrome P450 2C19 (Homo sapiens, UniProt P33261); test: Inhibition of human CYP2C19; format: ADME
HeLa [17] = test: Inhibition of DNA synthesis in human HeLa cells at 3 uM assessed as bromodeoxyuridine incorporation after 3 hrs; format: functional; parameters: scale not given: the % may be the effect or the level left; in short: as §4
[18] = target: ALK tyrosine kinase receptor (Homo sapiens, UniProt Q9UM73); test: Inhibition of ALK
Sequence of ALK tyrosine kinase receptor (Q9UM73 whole entry): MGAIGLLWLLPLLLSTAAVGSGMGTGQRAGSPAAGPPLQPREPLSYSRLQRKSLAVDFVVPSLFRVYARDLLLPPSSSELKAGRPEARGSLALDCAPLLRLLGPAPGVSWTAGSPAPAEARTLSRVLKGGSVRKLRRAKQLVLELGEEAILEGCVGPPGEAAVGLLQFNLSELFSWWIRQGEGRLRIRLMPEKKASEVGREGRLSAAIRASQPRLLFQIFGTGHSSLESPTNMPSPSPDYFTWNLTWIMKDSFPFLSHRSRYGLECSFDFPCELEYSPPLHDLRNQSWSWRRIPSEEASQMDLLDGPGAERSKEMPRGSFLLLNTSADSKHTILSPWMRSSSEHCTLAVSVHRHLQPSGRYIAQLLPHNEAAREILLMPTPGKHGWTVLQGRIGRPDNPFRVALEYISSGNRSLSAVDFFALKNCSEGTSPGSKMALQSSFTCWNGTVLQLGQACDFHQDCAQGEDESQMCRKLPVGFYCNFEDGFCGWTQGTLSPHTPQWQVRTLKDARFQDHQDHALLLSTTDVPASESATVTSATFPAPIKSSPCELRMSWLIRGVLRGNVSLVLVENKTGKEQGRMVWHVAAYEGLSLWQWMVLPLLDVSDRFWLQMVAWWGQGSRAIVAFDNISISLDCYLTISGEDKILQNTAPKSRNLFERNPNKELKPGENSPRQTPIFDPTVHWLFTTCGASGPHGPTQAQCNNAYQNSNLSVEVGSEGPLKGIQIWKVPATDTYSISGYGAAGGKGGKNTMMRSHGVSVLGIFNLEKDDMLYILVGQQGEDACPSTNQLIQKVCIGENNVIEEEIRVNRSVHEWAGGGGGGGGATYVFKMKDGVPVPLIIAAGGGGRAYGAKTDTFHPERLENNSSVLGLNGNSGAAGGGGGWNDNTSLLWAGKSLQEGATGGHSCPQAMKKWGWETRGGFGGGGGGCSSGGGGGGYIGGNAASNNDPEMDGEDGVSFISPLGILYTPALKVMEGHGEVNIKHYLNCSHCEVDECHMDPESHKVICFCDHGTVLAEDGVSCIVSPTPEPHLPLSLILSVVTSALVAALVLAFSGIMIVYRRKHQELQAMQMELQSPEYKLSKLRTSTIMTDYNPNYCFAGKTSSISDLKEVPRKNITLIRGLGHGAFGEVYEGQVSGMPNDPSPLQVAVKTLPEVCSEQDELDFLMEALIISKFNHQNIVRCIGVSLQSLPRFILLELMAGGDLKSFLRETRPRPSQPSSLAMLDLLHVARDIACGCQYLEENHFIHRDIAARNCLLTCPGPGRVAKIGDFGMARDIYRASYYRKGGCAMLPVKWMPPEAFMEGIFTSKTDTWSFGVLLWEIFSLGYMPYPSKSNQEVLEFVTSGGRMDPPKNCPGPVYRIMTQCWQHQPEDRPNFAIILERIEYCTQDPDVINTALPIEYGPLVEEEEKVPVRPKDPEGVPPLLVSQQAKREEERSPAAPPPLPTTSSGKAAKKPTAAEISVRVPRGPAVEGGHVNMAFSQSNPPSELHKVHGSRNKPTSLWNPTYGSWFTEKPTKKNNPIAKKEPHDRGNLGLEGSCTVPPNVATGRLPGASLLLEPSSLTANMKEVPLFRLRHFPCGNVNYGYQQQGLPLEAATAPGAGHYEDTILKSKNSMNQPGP

[19] = target: T1, Cell division cycle 7-related protein kinase; test: Inhibition of human Cdc7 assessed as inhibition of rate of phosphorylation of Mcm2 protein
[20] = Clearance in Wistar rat at 10 mg/kg, iv administered as single dose; format: ADME, organism-based; parameters: dose 10 mg/kg, route intravenous; details: in vivo; in short: as §1
HT-29 = test: Antiproliferative activity against human HT-29 cells after 72 hrs by luciferase based assay; format: functional, cell-based; details: HT-29, 72 h; in short: as §3
[21] = target: STE20-like serine/threonine-protein kinase (Homo sapiens, UniProt Q9H2G2); test: Inhibition of STLK2
Sequence of STE20-like serine/threonine-protein kinase (Q9H2G2 whole entry): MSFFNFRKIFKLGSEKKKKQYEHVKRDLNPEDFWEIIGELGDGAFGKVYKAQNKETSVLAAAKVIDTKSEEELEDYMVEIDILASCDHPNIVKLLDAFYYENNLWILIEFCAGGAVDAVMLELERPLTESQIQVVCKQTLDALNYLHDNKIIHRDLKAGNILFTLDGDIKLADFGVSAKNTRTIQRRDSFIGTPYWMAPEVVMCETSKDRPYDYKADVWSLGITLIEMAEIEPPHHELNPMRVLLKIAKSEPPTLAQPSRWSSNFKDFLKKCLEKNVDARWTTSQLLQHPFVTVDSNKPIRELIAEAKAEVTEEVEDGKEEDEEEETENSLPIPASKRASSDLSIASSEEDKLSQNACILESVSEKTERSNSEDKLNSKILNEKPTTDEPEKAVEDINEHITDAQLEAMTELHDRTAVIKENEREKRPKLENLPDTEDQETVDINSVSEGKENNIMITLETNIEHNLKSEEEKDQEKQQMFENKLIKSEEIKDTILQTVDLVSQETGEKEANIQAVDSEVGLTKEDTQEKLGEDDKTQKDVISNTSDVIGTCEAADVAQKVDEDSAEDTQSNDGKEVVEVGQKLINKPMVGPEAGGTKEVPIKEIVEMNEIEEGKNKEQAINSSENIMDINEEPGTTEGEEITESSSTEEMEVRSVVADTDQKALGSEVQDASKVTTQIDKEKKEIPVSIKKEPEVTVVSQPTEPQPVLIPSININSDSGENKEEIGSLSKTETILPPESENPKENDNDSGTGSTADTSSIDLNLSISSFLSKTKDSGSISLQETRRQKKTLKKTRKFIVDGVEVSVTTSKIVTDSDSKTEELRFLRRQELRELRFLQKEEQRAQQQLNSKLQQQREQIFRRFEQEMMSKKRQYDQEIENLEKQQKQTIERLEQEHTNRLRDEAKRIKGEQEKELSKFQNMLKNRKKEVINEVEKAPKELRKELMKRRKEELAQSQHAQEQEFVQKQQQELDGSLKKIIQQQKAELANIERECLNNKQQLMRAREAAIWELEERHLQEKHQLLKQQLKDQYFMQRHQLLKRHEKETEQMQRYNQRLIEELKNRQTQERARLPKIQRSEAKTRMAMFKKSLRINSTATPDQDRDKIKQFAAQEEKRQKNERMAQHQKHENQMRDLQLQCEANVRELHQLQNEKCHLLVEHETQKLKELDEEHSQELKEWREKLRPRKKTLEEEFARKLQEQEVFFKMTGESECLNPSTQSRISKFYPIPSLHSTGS

HeLa [22] = test: Inhibition of DNA synthesis in human HeLa cells at 3 uM assessed as bromodeoxyuridine incorporation after 6 hrs; format: functional; parameters: scale not given: the % may be the effect or the level left; in short: as §4
[23] = target: Tyrosine-protein kinase ABL1 (Homo sapiens, UniProt P00519); test: Inhibition of ABL
[24] = Antiproliferative activity against human […] cells after 72 hrs by luciferase based assay; format: functional, cell-based; in short: as §3
[25] = target: Mitogen-activated protein kinase 1 (Homo sapiens, UniProt P28482)
Sequence of Mitogen-activated protein kinase 1 (P28482 whole entry): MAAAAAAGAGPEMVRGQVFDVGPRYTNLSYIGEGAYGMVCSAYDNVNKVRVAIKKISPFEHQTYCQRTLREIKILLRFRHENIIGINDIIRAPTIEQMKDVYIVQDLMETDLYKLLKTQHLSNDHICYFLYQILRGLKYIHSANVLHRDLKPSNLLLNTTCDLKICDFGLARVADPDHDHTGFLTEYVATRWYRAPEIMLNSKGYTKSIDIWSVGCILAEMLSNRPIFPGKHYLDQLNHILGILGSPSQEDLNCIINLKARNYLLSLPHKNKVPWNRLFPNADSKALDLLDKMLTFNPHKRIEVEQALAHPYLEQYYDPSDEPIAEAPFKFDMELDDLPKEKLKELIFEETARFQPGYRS

[26] = Tmax in Beagle dog at 10 mg/kg, po administered as single dose; format: ADME, organism-based, Canis lupus familiaris; parameters: dose 10 mg/kg, route oral; details: in vivo; in short: as §2
[27] = Clearance in Beagle dog at 5 mg/kg, iv administered as single dose; format: ADME, organism-based, Canis lupus familiaris; parameters: dose 5 mg/kg, route intravenous; details: in vivo; in short: as §1
Cytochrome P450 2C9 = Cytochrome P450 2C9 (Homo sapiens, UniProt P11712); test: Inhibition of human CYP2C9; format: ADME
Sequence of Cytochrome P450 2C9 (P11712 whole entry): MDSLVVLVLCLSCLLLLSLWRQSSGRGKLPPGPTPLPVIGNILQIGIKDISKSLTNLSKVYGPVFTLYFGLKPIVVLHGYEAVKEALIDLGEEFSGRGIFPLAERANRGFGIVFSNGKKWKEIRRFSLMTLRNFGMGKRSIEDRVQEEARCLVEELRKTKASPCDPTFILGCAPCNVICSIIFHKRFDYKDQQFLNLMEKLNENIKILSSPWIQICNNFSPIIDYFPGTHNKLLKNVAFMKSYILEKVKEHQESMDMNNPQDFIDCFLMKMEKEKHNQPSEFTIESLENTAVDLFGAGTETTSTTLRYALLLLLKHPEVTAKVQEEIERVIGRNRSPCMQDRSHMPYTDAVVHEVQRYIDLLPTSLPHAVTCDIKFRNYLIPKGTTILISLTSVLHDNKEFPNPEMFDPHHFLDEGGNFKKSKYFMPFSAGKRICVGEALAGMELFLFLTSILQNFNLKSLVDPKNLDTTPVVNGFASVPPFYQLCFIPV

With `Nc1nccc(-c2cc3c([nH]2)[C@@H](CCF)CNC3=O)n1` as the compound, how does the Activity (Cytochrome P450 2D6) read?
Its Activity is “Not Active”.

What about the IC50 [1] of the same compound?
Its IC50 is > 4000 nM.

What about the IC50 [2] of the same compound?
The IC50 was 126 nM.

What about the AUC(0-inf) [3] of the same compound?
The AUC(0-inf) was 9.5 µM·h.

And the MED [4]?
The MED was 0.6 µM.

What about the CL renal [5] of the same compound?
Its CL renal is 6.67 mL/min/kg.

And the IC50 (A2780)?
Its IC50 is 500 nM.

What about the Cmax [6] of the same compound?
Its Cmax is 5.5 µM.

And the IC50 [7]?
The IC50 was > 4000 nM.

What about the IC50 [8] of the same compound?
Its IC50 is 138 nM.

What about the half-life [9] of the same compound?
Its half-life is 1.2 h.

What about the Activity (Mus musculus [10]) of the same compound?
The Activity was “Active”.

What about the Activity (Mus musculus [11]) of the same compound?
The Activity was “Active”.

And the IC50 (Aurora kinase A)?
The IC50 was > 4000 nM.

What about the IC50 [12] of the same compound?
Its IC50 is 30 nM.

What about the IC50 [13] of the same compound?
The IC50 was 1200 nM.

What about the half-life [14] of the same compound?
Its half-life is 1.3 h.

And the IC50 (COLO 205)?
The IC50 was 500 nM.

What about the Activity (Cytochrome P450 1A2) of the same compound?
Its Activity is “Not Active”.

What about the Activity (HeLa [15]) of the same compound?
Its Activity is “Active”.

What about the Cmax [16] of the same compound?
Its Cmax is 20.3 µM.

What about the Activity (Cytochrome P450 2C19) of the same compound?
The Activity was “Not Active”.

What about the Activity (HeLa [17]) of the same compound?
Its Activity is 28%.

What about the IC50 [18] of the same compound?
The IC50 was > 4000 nM.

And the IC50 [19]?
The IC50 was 2 nM.

What about the clearance [20] of the same compound?
Its clearance is 30 mL/min/kg.

And the IC50 (HT-29)?
Its IC50 is 4100 nM.

What about the IC50 [21] of the same compound?
The IC50 was > 4000 nM.

What about the Activity (HeLa [22]) of the same compound?
The Activity was 16%.

What about the IC50 [23] of the same compound?
Its IC50 is > 4000 nM.

What about the IC50 [24] of the same compound?
Its IC50 is 400 nM.

What about the IC50 [25] of the same compound?
Its IC50 is 846 nM.

What about the Tmax [26] of the same compound?
The Tmax was 0.3 h.

What about the clearance [27] of the same compound?
The clearance was 53.3 mL/min/kg.

What about the Activity (Cytochrome P450 2C9) of the same compound?
The Activity was “Not Active”.
